Reference: ChEMBL document CHEMBL4689842, “EUbOPEN Chemogenomics Library wave 1” (2021)

System: U2OS
Assay: Multiplex assay against U2OS
Assay type: toxicity, cell-based
Details: human
Outline: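 At seeding, live cells were stained with Hoechst33342, BioTracker Green Microtubule Cytoskeleton Dye, MitoTracker Red and Annexin V Alexa Fluor 680. After compound addition they were imaged on a CQ1 microscope at 37°C and 5% CO2, and CellPathfinder machine-learning gating sorted them into Hoechst high-intensity objects or normal cells, with normal cells further split into healthy, pyknosed or fragmented nuclei and pyknosed cells into mitotic or apoptotic. Tubulin, mitochondrial-mass and membrane-permeability phenotypes are given as per cents of cells with healthy nuclei.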

[1] = 12 h, 1 µM, compound concentration 1 uM, replicate 1
[2] = 12 h, 1 µM, compound concentration 1 uM, replicate 2
[3] = 12 h, 10 µM, compound concentration 10 uM, replicate 1
[4] = 12 h, 10 µM, compound concentration 10 uM, replicate 2
[5] = 24 h, 1 µM, compound concentration 1 uM, replicate 1
[6] = 24 h, 1 µM, compound concentration 1 uM, replicate 2
[7] = 24 h, 10 µM, compound concentration 10 uM, replicate 1
[8] = 24 h, 10 µM, compound concentration 10 uM, replicate 2
[9] = 48 h, 1 µM, compound concentration 1 uM, replicate 1
[10] = 48 h, 1 µM, compound concentration 1 uM, replicate 2
[11] = 48 h, 10 µM, compound concentration 10 uM, replicate 1
[12] = 48 h, 10 µM, compound concentration 10 uM, replicate 2

How did the “Population Apoptotic (%)” value [1] turn out when `CCN1CCN(Cc2ccc(Nc3ncc(F)c(-c4cc(F)c5nc(C)n(C(C)C)c5c4)n3)nc2)CC1.CS(=O)(=O)O` was run?
The value was 46%.

What about the “Population Fragmented Nuclei (%)” value [1] of the same compound?
Its value is 18%.

And the “Population Healthy Nuclei (%)” value [1]?
Its value is 63%.

What about the “Population Hoechst High Intensity Objects (%)” value [1] of the same compound?
The value was 8%.

And the “Population Membrane Permeable-Phenotype (%)” value [1]?
Its value is 4%.

And the “Population Mitochondria Different-Phenotype (%)” value [1]?
The value was 92%.

And the “Population Mitotic Cells (%)” value [1]?
The value was 53%.

And the “Population Normal (%)” value [1]?
Its value is 91%.

And the “Population Pyknosed Nuclei (%)” value [1]?
Its value is 17%.

What about the “Population Tubulin-Different-Phenotype (%)” value [1] of the same compound?
Its value is 91%.

What about the “Total Cell Count” value [1] of the same compound?
The value was 160.

And the “Population Apoptotic (%)” value [2]?
The value was 40%.

And the “Population Fragmented Nuclei (%)” value [2]?
The value was 17%.

What about the “Population Healthy Nuclei (%)” value [2] of the same compound?
The value was 67%.

What about the “Population Hoechst High Intensity Objects (%)” value [2] of the same compound?
Its value is 6%.

And the “Population Membrane Permeable-Phenotype (%)” value [2]?
The value was 8%.

What about the “Population Mitochondria Different-Phenotype (%)” value [2] of the same compound?
Its value is 91%.

And the “Population Mitotic Cells (%)” value [2]?
Its value is 60%.

And the “Population Normal (%)” value [2]?
The value was 93%.

And the “Population Pyknosed Nuclei (%)” value [2]?
Its value is 14%.

And the “Population Tubulin-Different-Phenotype (%)” value [2]?
The value was 97%.

And the “Total Cell Count” value [2]?
Its value is 73.

What about the “Population Apoptotic (%)” value [3] of the same compound?
The value was 82%.

And the “Population Fragmented Nuclei (%)” value [3]?
The value was 35%.

And the “Population Healthy Nuclei (%)” value [3]?
The value was 29%.

What about the “Population Hoechst High Intensity Objects (%)” value [3] of the same compound?
The value was 5%.

And the “Population Membrane Permeable-Phenotype (%)” value [3]?
Its value is 66%.

And the “Population Mitochondria Different-Phenotype (%)” value [3]?
The value was 100%.

And the “Population Mitotic Cells (%)” value [3]?
Its value is 18%.

What about the “Population Normal (%)” value [3] of the same compound?
The value was 94%.

What about the “Population Pyknosed Nuclei (%)” value [3] of the same compound?
Its value is 35%.

And the “Total Cell Count” value [3]?
The value was 151.

And the “Population Apoptotic (%)” value [4]?
Its value is 83%.

What about the “Population Fragmented Nuclei (%)” value [4] of the same compound?
The value was 32%.

What about the “Population Healthy Nuclei (%)” value [4] of the same compound?
Its value is 22%.

And the “Population Hoechst High Intensity Objects (%)” value [4]?
Its value is 9%.

What about the “Population Membrane Permeable-Phenotype (%)” value [4] of the same compound?
The value was 88%.

What about the “Population Mitochondria Different-Phenotype (%)” value [4] of the same compound?
Its value is 94%.

What about the “Population Mitotic Cells (%)” value [4] of the same compound?
The value was 16%.

And the “Population Normal (%)” value [4]?
Its value is 90%.

What about the “Population Pyknosed Nuclei (%)” value [4] of the same compound?
Its value is 45%.

What about the “Population Tubulin-Different-Phenotype (%)” value [4] of the same compound?
The value was 100%.

And the “Total Cell Count” value [4]?
Its value is 88.

And the “Population Apoptotic (%)” value [5]?
The value was 53%.

What about the “Population Fragmented Nuclei (%)” value [5] of the same compound?
The value was 19%.

And the “Population Healthy Nuclei (%)” value [5]?
The value was 59%.

And the “Population Hoechst High Intensity Objects (%)” value [5]?
The value was 8%.

And the “Population Membrane Permeable-Phenotype (%)” value [5]?
Its value is 10%.

And the “Population Mitochondria Different-Phenotype (%)” value [5]?
Its value is 91%.

What about the “Population Mitotic Cells (%)” value [5] of the same compound?
The value was 46%.

What about the “Population Normal (%)” value [5] of the same compound?
The value was 91%.

What about the “Population Pyknosed Nuclei (%)” value [5] of the same compound?
Its value is 20%.

What about the “Population Tubulin-Different-Phenotype (%)” value [5] of the same compound?
Its value is 89%.

What about the “Total Cell Count” value [5] of the same compound?
The value was 171.

And the “Population Apoptotic (%)” value [6]?
Its value is 58%.

And the “Population Fragmented Nuclei (%)” value [6]?
The value was 20%.

What about the “Population Healthy Nuclei (%)” value [6] of the same compound?
The value was 61%.

What about the “Population Hoechst High Intensity Objects (%)” value [6] of the same compound?
Its value is 10%.

What about the “Population Membrane Permeable-Phenotype (%)” value [6] of the same compound?
The value was 21%.

What about the “Population Mitochondria Different-Phenotype (%)” value [6] of the same compound?
Its value is 85%.

What about the “Population Mitotic Cells (%)” value [6] of the same compound?
The value was 41%.

What about the “Population Normal (%)” value [6] of the same compound?
The value was 89%.

What about the “Population Pyknosed Nuclei (%)” value [6] of the same compound?
The value was 17%.

And the “Population Tubulin-Different-Phenotype (%)” value [6]?
The value was 87%.

And the “Total Cell Count” value [6]?
Its value is 75.

What about the “Population Apoptotic (%)” value [7] of the same compound?
The value was 96%.

And the “Population Fragmented Nuclei (%)” value [7]?
Its value is 41%.

And the “Population Healthy Nuclei (%)” value [7]?
Its value is 8%.

And the “Population Hoechst High Intensity Objects (%)” value [7]?
Its value is 8%.

And the “Population Membrane Permeable-Phenotype (%)” value [7]?
The value was 72%.

What about the “Population Mitochondria Different-Phenotype (%)” value [7] of the same compound?
The value was 90%.

And the “Population Mitotic Cells (%)” value [7]?
Its value is 3%.

What about the “Population Normal (%)” value [7] of the same compound?
Its value is 91%.

What about the “Population Pyknosed Nuclei (%)” value [7] of the same compound?
The value was 49%.

What about the “Population Tubulin-Different-Phenotype (%)” value [7] of the same compound?
The value was 90%.

What about the “Total Cell Count” value [7] of the same compound?
Its value is 135.

And the “Population Apoptotic (%)” value [8]?
The value was 97%.

And the “Population Fragmented Nuclei (%)” value [8]?
Its value is 27%.

And the “Population Healthy Nuclei (%)” value [8]?
Its value is 13%.

And the “Population Hoechst High Intensity Objects (%)” value [8]?
The value was 20%.

What about the “Population Membrane Permeable-Phenotype (%)” value [8] of the same compound?
The value was 100%.

And the “Population Mitochondria Different-Phenotype (%)” value [8]?
The value was 87%.

What about the “Population Mitotic Cells (%)” value [8] of the same compound?
The value was 2%.

What about the “Population Normal (%)” value [8] of the same compound?
Its value is 79%.

What about the “Population Pyknosed Nuclei (%)” value [8] of the same compound?
Its value is 59%.

And the “Population Tubulin-Different-Phenotype (%)” value [8]?
Its value is 100%.

And the “Total Cell Count” value [8]?
Its value is 74.

And the “Population Apoptotic (%)” value [9]?
Its value is 55%.

And the “Population Fragmented Nuclei (%)” value [9]?
The value was 26%.

What about the “Population Membrane Permeable-Phenotype (%)” value [9] of the same compound?
Its value is 18%.

What about the “Population Mitochondria Different-Phenotype (%)” value [9] of the same compound?
Its value is 82%.

What about the “Population Mitotic Cells (%)” value [9] of the same compound?
The value was 44%.

And the “Population Pyknosed Nuclei (%)” value [9]?
The value was 21%.

What about the “Population Tubulin-Different-Phenotype (%)” value [9] of the same compound?
The value was 79%.

What about the “Total Cell Count” value [9] of the same compound?
The value was 215.

And the “Population Apoptotic (%)” value [10]?
The value was 64%.

And the “Population Fragmented Nuclei (%)” value [10]?
The value was 25%.

And the “Population Healthy Nuclei (%)” value [10]?
Its value is 51%.

What about the “Population Hoechst High Intensity Objects (%)” value [10] of the same compound?
Its value is 8%.

And the “Population Membrane Permeable-Phenotype (%)” value [10]?
The value was 31%.

And the “Population Mitochondria Different-Phenotype (%)” value [10]?
Its value is 71%.

And the “Population Mitotic Cells (%)” value [10]?
Its value is 35%.

And the “Population Normal (%)” value [10]?
Its value is 91%.

What about the “Population Pyknosed Nuclei (%)” value [10] of the same compound?
Its value is 22%.

What about the “Population Tubulin-Different-Phenotype (%)” value [10] of the same compound?
The value was 84%.

And the “Total Cell Count” value [10]?
The value was 81.

And the “Population Apoptotic (%)” value [11]?
The value was 98%.

What about the “Population Fragmented Nuclei (%)” value [11] of the same compound?
The value was 43%.

And the “Population Healthy Nuclei (%)” value [11]?
The value was 2%.

What about the “Population Hoechst High Intensity Objects (%)” value [11] of the same compound?
The value was 15%.

What about the “Population Membrane Permeable-Phenotype (%)” value [11] of the same compound?
Its value is 100%.

What about the “Population Mitochondria Different-Phenotype (%)” value [11] of the same compound?
Its value is 100%.

And the “Population Mitotic Cells (%)” value [11]?
The value was 1%.

And the “Population Normal (%)” value [11]?
Its value is 84%.

And the “Population Pyknosed Nuclei (%)” value [11]?
The value was 53%.

And the “Population Tubulin-Different-Phenotype (%)” value [11]?
The value was 100%.

And the “Total Cell Count” value [11]?
The value was 137.

What about the “Population Apoptotic (%)” value [12] of the same compound?
The value was 100%.

And the “Population Fragmented Nuclei (%)” value [12]?
Its value is 17%.

What about the “Population Healthy Nuclei (%)” value [12] of the same compound?
The value was 45%.

What about the “Population Hoechst High Intensity Objects (%)” value [12] of the same compound?
The value was 34%.

What about the “Population Mitochondria Different-Phenotype (%)” value [12] of the same compound?
The value was 95%.

What about the “Population Mitotic Cells (%)” value [12] of the same compound?
Its value is 0%.

And the “Population Normal (%)” value [12]?
Its value is 65%.

What about the “Population Pyknosed Nuclei (%)” value [12] of the same compound?
Its value is 36%.

What about the “Population Tubulin-Different-Phenotype (%)” value [12] of the same compound?
Its value is 95%.

What about the “Total Cell Count” value [12] of the same compound?
Its value is 70.
